# Experimental data taken from ChEMBL document CHEMBL1629577, “Activity of T-705 in a hamster model of yellow fever virus infection in comparison with that of a chemically related compound, T-1106” (Antimicrob Agents Chemother, 2009).
# pEC50: −log10 of the molar value. Active and inactive are the calls of the source. No cut-off for these calls is given here.
# How the values were obtained:
# Yellow fever virus [1] = experiment: Antiviral activity against Yellow fever virus 17D infected in African green monkey Vero cells assessed as inhibition of virus induced cytopathic effect by microscopic analysis; type: functional, cell-based
# Yellow fever virus [2] = experiment: Antiviral activity against Yellow fever virus 17D infected in African green monkey Vero cells assessed as inhibition of virus induced cytopathic effect […] by NR dye uptake assay; type: functional, cell-based
# Yellow fever virus [3] = experiment: Antiviral activity against Yellow fever virus 17D infected in African green monkey Vero cells assessed as inhibition of virus induced cytopathic effect by luciferase reporter gene assay; type: functional, cell-based
# [4] = Cytotoxicity against African green monkey Vero cells by luciferase-based cell viability assay; conditions: chlorocebus sabaeus
# Method in brief: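 Uninfected Vero cells exposed to compound were assayed for ATP content by luminescence (Cell-Titer Glo) to derive the CC50.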
# Yellow fever virus [5] = experiment: Antiviral activity against Yellow fever virus 17D infected in African green monkey Vero cells assessed as reduction in virus yield; type: functional
# Method in brief: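 Virus yield reduction in Vero cells infected with YFV 17D after compound exposure, with progeny virus titred by CCID50. The EC90 was averaged over separate experiments.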
# [6] = Selectivity index, ratio of CC50 for African green monkey vero cells to EC90 for Yellow fever virus 17D; type: toxicity, cell-based; conditions: read-out: Selectivity Index
# Method in brief: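 SI was calculated as the CC50 in uninfected Vero cells divided by the EC90 from the YFV 17D virus yield reduction assay in Vero cells.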
# Yellow fever virus [7] = experiment: Antiviral activity against Yellow fever virus 17D infected in African green monkey Vero cells assessed as time required for inhibition of viral replication at 6400 uM up to 12 hrs post-viral infection; type: functional, cell-based
# Yellow fever virus [8] = experiment: Antiviral activity against 10^2 CCID50 Yellow fever virus Jimenez infected in syrian golden hamster assessed as reduction in viral titer in liver at 32 mg/kg/day administered twice daily for 8 days started 6 days post infection by quantitative RT-PCR analysis; type: functional
# Yellow fever virus [9] = experiment: Antiviral activity against 10^2 CCID50 Yellow fever virus Jimenez infected in syrian golden hamster assessed as serum ALT level at 32 mg/kg/day, po administered twice daily for 8 days started 4 hrs prior to viral infection; type: functional
# Syrian golden hamster [10] = experiment: Toxicity in syrian golden hamster infected with 10^2 CCID50 Yellow fever virus Jimenez assessed as weight change at 32 mg/kg/day, po administered twice daily for 8 days started 4 hrs prior to viral infection relative to control; type: organism-based, Mesocricetus auratus; design: route oral; conditions: in vivo
# Yellow fever virus [11] = experiment: Antiviral activity against 10^2 CCID50 Yellow fever virus Jimenez infected in syrian golden hamster assessed as mean day of death […] at 32 mg/kg/day, po administered twice daily for 8 days started 4 hrs prior to viral infection relative to control; type: functional
# Yellow fever virus [12] = experiment: Antiviral activity against 10^2 CCID50 Yellow fever virus Jimenez infected in syrian golden hamster assessed as mean day of death […] at 10 mg/kg/day, po administered twice daily for 8 days started 4 hrs prior to viral infection relative to control; type: functional
# Yellow fever virus [13] = experiment: Antiviral activity against 10^2 CCID50 Yellow fever virus Jimenez infected in syrian golden hamster assessed as serum survival of animal at 32 mg/kg/day, po administered twice daily for 8 days started 4 hrs prior to viral infection; type: functional, organism-based
# Syrian golden hamster [14] = experiment: Toxicity in syrian golden hamster infected with 10^2 CCID50 Yellow fever virus assessed as weight change in surviving animals at 400 mg/kg/day, po BID administered for 8 days started 4 days post viral challenge; type: organism-based, Mesocricetus auratus; design: route oral; conditions: in vivo
# Syrian golden hamster [15] = experiment: Toxicity in syrian golden hamster infected with 10^2 CCID50 Yellow fever virus assessed as weight change in surviving animals at 400 mg/kg/day, po BID administered for 8 days started 5 days post viral challenge; type: organism-based, Mesocricetus auratus; design: route oral; conditions: in vivo
# Syrian golden hamster [16] = experiment: Toxicity in syrian golden hamster infected with 10^2 CCID50 Yellow fever virus assessed as weight change in non surviving animals at 400 mg/kg/day, po BID administered for 8 days started 4 days post viral challenge; type: organism-based, Mesocricetus auratus; design: route oral; conditions: in vivo
# Syrian golden hamster [17] = experiment: Toxicity in syrian golden hamster infected with 10^2 CCID50 Yellow fever virus assessed as weight change in non surviving animals at 400 mg/kg/day, po BID administered for 8 days started 5 days post viral challenge; type: organism-based, Mesocricetus auratus; design: route oral; conditions: in vivo
# Syrian golden hamster [18] = experiment: Toxicity in syrian golden hamster infected with 10^2 CCID50 Yellow fever virus Jimenez assessed as weight change at 400 mg/kg/day, po administered twice daily for 8 days started 2 day post viral infection; type: organism-based, Mesocricetus auratus; design: route oral; conditions: in vivo
# Syrian golden hamster [19] = experiment: Toxicity in syrian golden hamster infected with 10^2 CCID50 Yellow fever virus Jimenez assessed as weight change at 400 mg/kg/day, po administered twice daily for 8 days started 3 day post viral infection; type: organism-based, Mesocricetus auratus; design: route oral; conditions: in vivo
# Syrian golden hamster [20] = experiment: Toxicity in syrian golden hamster infected with 10^2 CCID50 Yellow fever virus Jimenez assessed as weight change at 400 mg/kg/day, po administered twice daily for 8 days started 4 day post viral infection; type: organism-based, Mesocricetus auratus; design: route oral; conditions: in vivo
# Syrian golden hamster [21] = experiment: Toxicity in syrian golden hamster infected with 10^2 CCID50 Yellow fever virus Jimenez assessed as weight change at 400 mg/kg/day, po administered twice daily for 8 days started 5 day post viral infection; type: organism-based, Mesocricetus auratus; design: route oral; conditions: in vivo
# Syrian golden hamster [22] = experiment: Toxicity in syrian golden hamster infected with 10^2 CCID50 Yellow fever virus Jimenez assessed as weight change at 400 mg/kg/day, po administered twice daily for 8 days started 1 day post viral infection; type: organism-based, Mesocricetus auratus; design: route oral; conditions: in vivo
# Syrian golden hamster [23] = experiment: Toxicity in syrian golden hamster infected with 10^2 CCID50 Yellow fever virus Jimenez assessed as weight change at 400 mg/kg/day, po administered twice daily for 8 days started 4 hrs prior to viral infection relative to control; type: organism-based, Mesocricetus auratus; design: route oral; conditions: in vivo
# Syrian golden hamster [24] = experiment: Toxicity in syrian golden hamster infected with 10^2 CCID50 Yellow fever virus Jimenez assessed as weight change at 100 mg/kg/day, po administered twice daily for 8 days started 4 hrs prior to viral infection; type: organism-based, Mesocricetus auratus; design: route oral; conditions: in vivo
# Syrian golden hamster [25] = experiment: Toxicity in syrian golden hamster infected with 10^2 CCID50 Yellow fever virus Jimenez assessed as weight change at 200 mg/kg/day, po administered twice daily for 8 days started 4 hrs prior to viral infection relative to control; type: organism-based, Mesocricetus auratus; design: route oral; conditions: in vivo
# Syrian golden hamster [26] = experiment: Toxicity in syrian golden hamster assessed as number of animals alive at 400 mg/kg/day, po BID administered for 8 days; type: organism-based, Mesocricetus auratus; design: route oral; conditions: in vivo, 192 h
# Method in brief: (§1)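 Uninfected toxicity-control hamsters, three per group, were dosed p.o. in 0.4% carboxymethyl cellulose twice daily, 12 h apart, for 8 days. Deaths were recorded daily. Body weights were taken at 0, 3 and 6 dpi.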
# Syrian golden hamster [27] = experiment: Toxicity in syrian golden hamster assessed as weight change at 400 mg/kg/day, po BID administered for 8 days; type: organism-based, Mesocricetus auratus; design: route oral; conditions: in vivo, 192 h; method in brief: as §1
# Yellow fever virus [28] = experiment: Antiviral activity against 10^2 CCID50 Yellow fever virus Jimenez infected in syrian golden hamster assessed as serum ALT level at 10 mg/kg/day, po administered twice daily for 8 days started 4 hrs prior to viral infection; type: functional
# Syrian golden hamster [29] = experiment: Toxicity in syrian golden hamster infected with 10^2 CCID50 Yellow fever virus Jimenez assessed as weight change at 10 mg/kg/day, po administered twice daily for 8 days started 4 hrs prior to viral infection relative to control; type: organism-based, Mesocricetus auratus; design: route oral; conditions: in vivo
# Yellow fever virus [30] = experiment: Antiviral activity against 10^2 CCID50 Yellow fever virus Jimenez infected in syrian golden hamster assessed as mean day of death […] at 50 mg/kg/day, po administered twice daily for 8 days started 4 hrs prior to viral infection relative to control; type: functional
# Yellow fever virus [31] = experiment: Antiviral activity against 10^2 CCID50 Yellow fever virus Jimenez infected in syrian golden hamster assessed as serum survival of animal at 50 mg/kg/day, po administered twice daily for 8 days started 4 hrs prior to viral infection; type: functional, organism-based
compound,measurement,setting,value
NC(=O)c1nccn([C@@H]2O[C@H](CO)[C@@H](O)[C@H]2O)c1=O,pEC50,Yellow fever virus [1],2.97
same,pEC50,Yellow fever virus [2],2.74
same,pEC50,Yellow fever virus [3],2.58
same,CC50,[4],> 4 mM
same,EC90,Yellow fever virus [5],1110 µM
same,selectivity ratio,[6],> 3.6
same,Activity,Yellow fever virus [7],Active
same,Activity,Yellow fever virus [8],85 IU/L
same,Activity,Yellow fever virus [9],154 IU/L
same,Activity,Syrian golden hamster [10],0.2 g
same,Time,Yellow fever virus [11],>21 days
same,Time,Yellow fever virus [12],8 days
same,Activity,Yellow fever virus [13],Active
NC(=O)c1nc(F)c[nH]c1=O [FAVIPIRAVIR],Activity,Syrian golden hamster [14],2.2 g
same,Activity,Syrian golden hamster [15],-2.8 g
same,Activity,Syrian golden hamster [16],-18.5 g
same,Activity,Syrian golden hamster [17],-7.3 g
same,Activity,Syrian golden hamster [18],0 g
same,Activity,Syrian golden hamster [19],-4.1 g
same,Activity,Syrian golden hamster [20],-3 g
same,Activity,Syrian golden hamster [21],-4.5 g
same,Activity,Syrian golden hamster [22],-0.3 g
same,CC50,[4],> 6.37 mM
same,selectivity ratio,[6],> 19
same,Activity,Syrian golden hamster [23],5.2 g
same,Activity,Syrian golden hamster [24],-2.9 g
same,Activity,Syrian golden hamster [25],2.2 g
same,Activity,Syrian golden hamster [26],Non-toxic
same,Activity,Syrian golden hamster [27],5.3 g
NC(=O)c1ncn([C@@H]2O[C@H](CO)[C@@H](O)[C@H]2O)n1 [RIBAVIRIN],pEC50,Yellow fever virus [1],4.55
same,CC50,[4],> 4.1 mM
same,EC90,Yellow fever virus [5],690 µM
same,selectivity ratio,[6],> 6
same,Activity,Yellow fever virus [28],103 IU/L
same,Activity,Syrian golden hamster [29],2.4 g
same,Time,Yellow fever virus [30],>21 days
same,Activity,Yellow fever virus [31],Active
